From PubChem
Only some compounds are listed: those with a hit (about 2.8% of all), similar ones and a draw of the others.
NPY2 pot ag – human NPY-Y2 potentiation or agonism, primary screen; P49146; cells expressing NPY-Y2, potentiator/agonist read-out; activation, % at 3.6 µM; 220,000 compounds, 0.45% hits; in the data active means activation above about 27%;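 further: cells stimulated with NPY near EC25 plus isoproterenol at EC100; 0% = vehicle plus submaximal agonist and 100% = vehicle plus saturating agonist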
NPY1 pot ag – potentiates or activates human NPY-Y1 receptor; P25929; NPY-Y1 expressing cells, potentiator/agonist activation; activation, % at 3.6 µM; 220,000 compounds, 0.37% hits; AID 1304; in the data active means activation above about 33%, passing the limit was not always enough;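 further: cells stimulated with NPY at EC10 then isoproterenol at EC100; 0% = low agonist plus stimulus and 100% = saturating agonist plus stimulus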
Target sequence (P25929 whole entry, looked up): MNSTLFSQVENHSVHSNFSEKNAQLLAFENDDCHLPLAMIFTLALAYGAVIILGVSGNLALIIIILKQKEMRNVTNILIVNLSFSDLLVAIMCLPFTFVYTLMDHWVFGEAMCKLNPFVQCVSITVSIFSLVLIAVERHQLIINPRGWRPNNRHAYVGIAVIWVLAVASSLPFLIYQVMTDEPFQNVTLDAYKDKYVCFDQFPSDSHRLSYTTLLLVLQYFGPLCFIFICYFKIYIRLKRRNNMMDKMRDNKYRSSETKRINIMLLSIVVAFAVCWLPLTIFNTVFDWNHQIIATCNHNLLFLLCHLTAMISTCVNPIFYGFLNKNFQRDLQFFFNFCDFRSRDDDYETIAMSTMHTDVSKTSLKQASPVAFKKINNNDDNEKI
EP2 antag – blocks the human prostaglandin E2 receptor EP2; P43116; C6 glioma cells expressing human EP2, cAMP TR-FRET; cells stimulated with saturating PGE2; inhibition, % at 25 µM; 260,000 compounds, 0.52% hits; AID 1422;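 active means percent inhibition above 40 after rounding to a whole number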;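 further: rat C6 glioma host cells with rolipram phosphodiesterase inhibitor present; the protocol text gives 20 µM as final concentration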
Target sequence (P43116 whole entry, looked up): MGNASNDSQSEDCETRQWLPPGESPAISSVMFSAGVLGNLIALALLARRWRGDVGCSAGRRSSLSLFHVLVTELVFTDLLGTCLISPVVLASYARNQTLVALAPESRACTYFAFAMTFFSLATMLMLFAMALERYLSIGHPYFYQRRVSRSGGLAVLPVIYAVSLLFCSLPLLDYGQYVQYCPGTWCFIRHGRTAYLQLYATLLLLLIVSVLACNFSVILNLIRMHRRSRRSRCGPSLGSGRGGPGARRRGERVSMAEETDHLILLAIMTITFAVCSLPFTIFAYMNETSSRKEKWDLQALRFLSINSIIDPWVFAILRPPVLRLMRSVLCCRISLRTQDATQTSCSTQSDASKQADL
NPY Y2 blocker – antagonists of human neuropeptide Y receptor Y2; inhibition, % at 2.7 µM; 140,000 compounds, 0.99% hits; P49146; NPY-Y2 expressing cells, antagonist mode;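 further: 0% = vehicle with agonist challenge and 100% = reference antagonist with challenge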
EP2 modulator – modulates human prostaglandin E2 receptor EP2 signaling; induction, % at 25 µM; 260,000 compounds, 0.83% hits; EP2-expressing cells, cAMP HTRF FRET, PGE2 co-stimulation; AID 940;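 active means compounds whose cAMP rise, as percent of the full-agonist control response, exceeds 60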;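 further: rat C6 glioma line stably carrying human EP2 under a CMV promoter; the protocol text gives 20 µM as final concentration; 100% = response of wells given 1 µM PGE2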
NPY-Y1 antag – antagonists of human neuropeptide Y receptor Y1; 200,000 compounds, 1% hits; HEK293-CNG Y1 cells, membrane potential fluorescence; NPY at EC95, then isoproterenol; P25929; AID 1040; inhibition, % at 3.6 µM;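 active means inhibition above the campaign mean inhibition of all tested compounds plus 3 SD, cut at about 20% in these data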;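 further: 0% = DMSO wells given NPY plus isoproterenol and 100% = isoproterenol alone without NPY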
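Material: Y1- and CNG-channel-expressing HEK293 cells / Probe or stimulus: NPY 25 nM then isoproterenol 1 µM plus Ro 20-1724 25 µM / Doses: 3.6 µM single dose, DMSO 0.4% / Schedule: compound incubation 1 h at room temperature, readout 45 min post-stimulation / Signal: membrane potential fluorescence / Benchmarks: isoproterenol-only wells as full block versus NPY-plus-isoproterenol wells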
NPY1 antag conf – human NPY-Y1 antagonism, confirmation; shares compounds with NPY-Y1 antag; HEK293-CNG NPY-Y1, membrane potential fluorescence, cAMP; NPY challenge against isoproterenol-raised cAMP; inhibition, % at 3.6 µM; 1,200 compounds, 21% hits; in the data active means inhibition above about 20%;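 further: 0% = vehicle with agonist plus stimulus and 100% = stimulus alone without agonist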
NPY2 antag ctr – counter-screen for NPY-Y1 antagonists: human NPY-Y2 antagonism; 1,200 compounds, 28% hits; inhibition, % at 3.6 µM; shares compounds with NPY-Y1 antag; HEK293 NPY-Y2 CNG membrane potential fluorescence; cells given NPY, then isoproterenol;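 further: 0% = DMSO with agonist challenge and 100% = reference antagonist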
An asterisk follows results filed as active; x = no result shown. Unless noted, no stated cut-off is given here; in the data, active means inhibition above about 17%; inactive means the rest.

SMILES	NPY2 pot ag	NPY1 pot ag	EP2 antag	NPY Y2 blocker	EP2 modulator	NPY-Y1 antag	NPY1 antag conf	NPY2 antag ctr
CN(C)CC(=O)c1ccc(-c2ccccc2)cc1	-3.7	-22.2	7.2	3.1	-30.1	20.4*	1.6	7.4
CC(C)COCC(CN(Cc1ccccc1)c1ccccc1)N1CCCC1 (centres undefined)	-22.2	-11.1	6.2	x	27.6	30.8*	18.3	17.0
N#Cc1cc2c(nc1S(=O)Cc1ccccc1)CCCC2 (centres undefined)	x	x	7.7	x	-35.6	x	x	x
c1ccc(COc2ccccc2CNC23CC4CC(CC(C4)C2)C3)cc1	-21.9	-63.7	3.3	x	16.9	158.0*	110.5*	70.4*
CC(C)N1C(=S)N(Cc2ccco2)C(=O)C1CC(=O)Nc1ccccc1 (centres undefined)	4.1	7.0	3.5	x	-40.5	74.2*	-0.7	-1.3
Cc1ccc(S(=O)(=O)Nc2ccc(S(=O)(=O)NC(C)(C)C)cc2)cc1	-1.9	7.4	9.0	1.9	-9.2	2.9	x	x
Cc1ccc(N=Cc2c(O)n(-c3cc(Cl)ccc3N3CCOCC3)c(=O)c3ccccc23)cc1C	-33.8	-80.0	13.7	5.9	2.1	22.2*	15.2	26.9*
Cc1ccc(-n2c(SCC(=O)NC(C)(C)C)nc(O)cc2=O)cc1	x	x	7.0	x	-32.9	x	x	x
CCOC(=O)c1cnc(SCC(=O)c2cc(F)ccc2OC)nc1N	x	x	9.7	x	-26.6	x	x	x
CC(C)OCCCNC(=O)c1c(N)n(/N=C/c2cccs2)c2nc3ccccc3nc12	9.5	13.6	x	9.5	22.6	25.1*	17.4	16.5
O=[N+]([O-])c1cc(-c2nnc(N3CCOCC3)c3ccccc23)ccc1N1CCOCC1	2.1	3.6	16.2	x	-20.0	-1.3	x	x
Cc1cc(NC(=O)CC2CCCC2)n(-c2nc3ccccc3[nH]2)n1	-7.0	-24.5	11.8	16.9	-8.4	20.6*	16.8	8.0
Cc1cc(-c2cncnc2C2CCCN(C(=O)c3cc(C)[nH]c3C)C2)on1 (centres undefined)	x	x	x	x	1.2	x	x	x
Cc1nc2ccccc2c(=O)n1NC(=O)c1ccco1	-10.6	-14.4	13.6	6.3	27.2	8.1	x	x
Cc1[nH]c(=O)[nH]c(=O)c1NC(=O)CSc1nnc2n(Cc3ccc(F)cc3)c3ccccc3n12	x	x	7.5	x	-8.7	x	x	x
CCNC(=O)C1CCCN(S(=O)(=O)c2ccc(Cl)cc2)C1 (centres undefined)	x	x	2.1	x	-24.9	x	x	x
O=C(NCCN1C(=O)S/C(=C\c2ccccc2F)C1=O)C1CCN(S(=O)(=O)c2cccs2)CC1	-4.2	2.5	11.2	14.9	-47.4	20.3*	8.9	10.1
CCN1CCCC1CNC(=O)C1CCN(Cc2nc(-c3cccc(Br)c3)oc2C)CC1 (centres undefined)	-25.9	-21.5	x	10.6	-9.6	20.9*	9.3	16.1
CCCC(c1nnnn1CCc1ccc(OC)c(OC)c1)N1CCN(C)CC1 (centres undefined)	x	x	5.5	x	7.3	x	x	x
O=C(NC1CCCCC1)C(c1ccc2ncccc2c1)N(Cc1cccs1)C(=O)c1cccs1 (centres undefined)	3.3	-9.9	9.9	3.0	-45.0	31.7*	4.8	6.4
Cc1ccccc1OCCCn1c(=O)sc2ccccc21	-11.7	-53.8	4.5	10.7	48.6	26.8*	5.0	7.0
CC(C)(C)c1nc2ccccc2c2nnc(SCC(=O)N3CCCC3)n12	x	x	2.5	x	-34.7	x	x	x
CCOC(=O)CN1C(=O)N[C@H](c2ccc(Br)cc2)C(C(C)=O)=C1C	-9.2	-16.2	0.5	11.4	32.3	23.6*	4.1	6.0
CC(=O)NC(C)CCc1ccccc1 (centres undefined)	-11.5	-7.2	6.2	x	-16.8	x	x	x
CCN(c1ccccc1)S(=O)(=O)c1ccc(F)c(C(=O)O)c1	3.0	6.8	5.2	1.3	9.0	11.0	x	x
SMILES	NPY2 pot ag	NPY1 pot ag	EP2 antag	NPY Y2 blocker	EP2 modulator	NPY-Y1 antag	NPY1 antag conf	NPY2 antag ctr
O=c1[nH]c2cc3c(cc2cc1C(c1nnnn1C1CCCCC1)N1CCOCC1)OCCO3 (centres undefined)	x	x	8.4	x	0.1	x	x	x
Cc1nn(C)c(C)c1NS(=O)(=O)c1ccc2c(c1)NC(=O)C(C)(C)O2	x	x	2.5	x	-50.4	x	x	x
NNC(=O)CNC(c1ccccc1)c1cc(Br)ccc1NC(=O)c1ccc(Br)cc1 (centres undefined)	3.1	5.8	10.3	0.9	8.8	5.5	x	x
O=C(N/N=C/c1ccccc1)c1ccc(OCc2ccccc2)cc1	-19.6	-3.1	5.5	x	-8.5	11.2	x	x
Cc1ccc(-c2csc3nc4c5ccccc5c(NCCCN(C)C)nn4c(=O)c23)cc1	-40.5	-89.3	14.3	x	-51.2	24.2*	24.0*	26.2*
COC(=O)[C@@]1(Cc2ccc(OC)cc2)[C@H]2c3cc(C(=O)N(C)C)n(Cc4ccc(OC(F)(F)F)cc4)c3C[C@H]2CN1C(=O)c1ccccc1	8.7	3.4	4.4	16.0	42.9	35.1*	14.3	6.4
Cc1ccc(/C=N/NC(=O)c2ccccc2OCc2ccc(F)cc2)o1	-75.3	-107.4	5.5	14.6	36.5	22.2*	14.6	15.5
CC(C)(C)c1ccc(CN2N=C(/C=C/c3ccccc3)CCC2=O)cc1	-21.4	-22.8	7.6	x	41.7	25.3*	19.3	17.1
Cc1cccc(C)c1NC(=S)N(Cc1ccccc1)Cc1cccs1	-18.4	-27.9	8.7	x	63.0*	38.0*	17.1	20.1*
CCN(CC)C(C)C(=O)Nc1c2c(cc3c1CCC3)CCC2 (centres undefined)	-11.7	-13.8	3.6	5.3	22.7	5.2	x	x
O=C(NC[C@H]1CCCN(C(=O)c2ccccn2)C1)c1cccs1	x	x	x	x	-7.3	x	x	x
COC(=O)c1sccc1NC(=O)CSc1cccc(Cl)c1Cl	-30.0	-34.3	x	12.1	61.0*	23.6*	5.5	9.2
Cc1ccc2[nH]c(=O)c(CN(CC3CCCO3)S(=O)(=O)c3ccc(F)cc3)cc2c1 (centres undefined)	x	x	13.8	x	-0.6	x	x	x
CCCCCCC(=O)Nc1c2c(nc3ccccc13)N(C)CC2	0.0	-34.5	15.8	9.9	-41.0	24.5*	6.2	8.4
CCCCCC(=O)Nc1nc(C)c(-c2csc(Nc3ccc(Cl)cc3)n2)s1	10.2	-9.2	7.2	3.7	8.3	8.5	x	x
CCOC(=O)CSc1nnc(-c2cc(OC)c(OC)c(OC)c2)n1-c1ccccc1	x	x	13.8	x	19.6	x	x	x
CCOc1nc(-c2ccc(Cl)cc2Cl)ccc1C#N	-12.9	-19.0	0.9	12.9	37.8	36.1*	16.2	10.6
CCn1c(Sc2nc(C)nc3scc(-c4cccs4)c23)n[nH]c1=O	-2.2	-2.8	7.0	1.9	15.6	20.5*	6.6	36.8*
CCOC(=O)c1c(-c2ccccc2)csc1NC(=O)CSc1nc(C)cc(C)n1	-23.2	-35.8	7.1	9.2	58.0	20.3*	9.0	15.3
